A selection: hits, their analogues and other compounds. The true share with any hit is near 2.3%.
DDE Tn7 FP inh – DD(E)-Tn7 binding inhibition, primary FP screen; P02675; inhibition, % at 8.3 µM; 0.13% of 370,000 active; FP displacement of FITC-Tn7 peptide from fibrin DD(E); 0% = median of compound wells per plate;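 active = inhibition above the mean of compounds falling within the control limits plus 3 SD of them, cut at about 14% in these data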;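 note: 0% = plate median of compound wells and 100% = 10 µM Aha-Tn7 peptide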
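Test system: human clot-derived fibrin DD(E) complex / Quantity: 2 µM final DD(E) protein / Incubation: 10 min plus 3 h, room temperature / Measured by: fluorescence polarization / Benchmarks: high control of 10 µM Aha-Tn7 peptide / Replicates: singlicate testing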
ADAM10 inh – inhibitors of human ADAM10; recombinant ADAM10, EDANS/DABCYL FRET peptide cleavage, 3 h; inhibition, % at 7 µM; 0.62% of 370,000 active;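 active = inhibition above a per-campaign cutoff equal to the mean of compounds falling between control-based bounds plus 3 SD, cut at about 20% in these data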;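 note: 0% = DMSO wells while the 100% control is not disclosed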
PLC-gamma1 inh – PLC-gamma1 (human) inhibition, primary screen. inhibition, % at 12.2 µM. purified PLC-gamma1, fluorogenic substrate, fluorescence. 0.84% of 370,000 active. AID 720700; in the data active = inhibition above about 9.5%
PLC-beta3 inh – PLC-beta3 (human) inhibition, primary screen; 0.18% of 370,000 active; inhibition, % at 12.2 µM; Purified PLC-beta3, fluorogenic substrate, fluorescence; in the data active = inhibition above about 11%;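 note: 0% = median of compound wells on plate and 100% = full blocker control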
DDE Tn6 FP inh – inhibitors of Tn6 peptide binding to human fibrin DD(E) | P02675 | 0.21% of 370,000 active | inhibition, % at 8.3 µM | AID 720509 | Fibrin DD(E) TRITC-Tn6 fluorescence polarization displacement;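 active = inhibition above a per-campaign cutoff: mean of compounds within control limits plus 3 SD, cut at about 15% in these data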;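 note: 0% = median of all compound wells on the plate and 100% = blocking peptide control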
ADAM17 inh – inhibits human ADAM17. P78536. recombinant ADAM17, EDANS/DABCYL FRET peptide cleavage. inhibition, % at 6.95 µM. 0.83% of 370,000 active. AID 720648;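 active = inhibition above the mean of compounds lying between control limits plus 3 SD, set per campaign, cut at about 8.5% in these data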;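 note: 0% = DMSO-only wells as the low control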
ADAM10 ctr – inhibits human ADAM10 in ADAM17 exosite counter-screen; inhibition, % at 6.95 µM; 47% of 2,900 active; recombinant ADAM10, EDANS/DABCYL FRET peptide cleavage, 3 h; shares compounds with ADAM17 inh;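 active = mean inhibition over the triplicate runs exceeds the activity threshold set in the earlier primary screen, cut at about 20% in these data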;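 note: 0% = DMSO wells and 100% = marimastat wells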
ADAM17 confirm – confirmation of inhibitors of human ADAM17; recombinant ADAM17, EDANS/DABCYL QFRET peptide cleavage; shares compounds with ADAM17 inh; AID 743257; inhibition, % at 6.95 µM; 65% of 2,900 active;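 active = mean inhibition across replicates above the hit cutoff set in the primary screen, cut at about 8.5% in these data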;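 note: 0% = DMSO wells and 100% = marimastat wells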
Starred values were filed as active, the others as inactive; / = not tested or not shown.

SMILES	DDE Tn7 FP inh	ADAM10 inh	PLC-gamma1 inh	PLC-beta3 inh	DDE Tn6 FP inh	ADAM17 inh	ADAM10 ctr	ADAM17 confirm
C=CCNC(=O)N1CCN(Cc2nc3ccccc3c(=O)[nH]2)CC1	2	-8	-1	5	3	0	/	/
Cc1ccc(N(CC(=O)Nc2cc(Cl)ccc2Oc2ccccc2)S(C)(=O)=O)c(C)c1	3	16	3	0	3	13*	41*	22*
O=C(N[C@H]1C/C=C\C[C@@H](CC(=O)N(CCO)Cc2ccccc2)C(=O)NC[C@H](c2ccccc2)OC1=O)OCC1c2ccccc2-c2ccccc21	-8	20	4	9	2	17*	9	7
CCOC(=O)N1CCC(n2c(SCC(=O)Nc3ccccc3OC)nc3ccccc3c2=O)CC1	1	17	-4	0	-2	10*	29*	16*
C/C(=N/NC(=O)c1cccnc1)c1cccc(O)c1	-2	-9	-1	-2	-3	-4	/	/
Cc1ccc(S(=O)(=O)N2C[C@H]3C(=O)C[C@@H](c4cccc(C)c4)N(S(=O)(=O)c4ccc(C)cc4)[C@H]3C[C@H]2c2ccccc2)cc1	-6	4	9	5	-2	8.9*	10	7
Cc1ccc(-c2cc(C(=O)NN=Cc3ccc(F)cc3)[nH]n2)cc1C	1	-2	2	0	-12	0	/	/
CC(=O)c1cc(-c2ccccc2S(=O)(=O)NC(C)(C)C)c(=O)n2c1CCC2	0	2	-1	0	-7	-1	/	/
O=S1(=O)CC2c3ccccc3CN2CN1C1CCCC1 (centres undefined)	0	4	-6	-4	10	2	/	/
O=c1cc(-c2ccccc2)[nH]n1-c1ccccc1	3	-4	-1	-14	5	-1	/	/
COc1ccc2c(c1)NC(=O)[C@@]2(CCN1C(=O)c2ccccc2C1=O)c1[nH]c2ccccc2c1CCN1C(=O)c2ccccc2C1=O	0	11	2	-3	0	3	/	/
CC1CCN(CCOCCOc2ccc(Cl)cc2Br)CC1	-5	6	5	6	4	0	/	/
COc1ccccc1C(=O)NC1CCCCN(Cc2ccc(OC(F)(F)F)cc2)C1=O (centres undefined)	-1	-1	0	0	-2	3	/	/
Cc1ccc(CN2CCCCC(NC(=O)Nc3ccccc3)C2=O)cc1 (centres undefined)	12	-2	0	0	-3	-5	/	/
Cc1ccc(-c2cc(-c3nnc(SCC(=O)N4CCOCC4)n3N)[nH]n2)cc1	-1	-1	2	2	-3	0	/	/
Cc1ccc(S(=O)(=O)N(C)C[C@@H]2Oc3ccc(NS(=O)(=O)c4ccccc4)cc3CC(=O)N([C@@H](C)CO)C[C@H]2C)cc1	-2	14	8	9	1	10*	5	5
O=C(CS(=O)(=O)c1ccccc1)Nc1nccs1	-3	1	3	-3	4	0	/	/
Cc1ccc(NC(=S)N/N=C/c2ccc([N+](=O)[O-])s2)cc1	-6	-3	-5	-18	-6	11*	33*	19*
COC(=O)C1=C(C)N=C2SCCC(=O)N2C1c1ccc(OC(=O)c2ccco2)cc1 (centres undefined)	-3	16	6	-6	-3	17*	1	1
CCC[C@H]1[C@@H](OC(=O)NCc2ccc(Cl)cc2)CC[C@@]23CCCN2C(=O)CCC[C@@H]13	-5	3	1	2	1	-3	/	/
COc1cc(NC(=S)NCCC(c2ccccc2)c2ccccc2)c(OC)cc1Cl	-13	9	0	2	-10	9.7*	25*	14*
CCn1c(COc2ccc(Cl)cc2)nnc1SCC(=O)Nc1ccc(Oc2ccccc2)cc1	1	-5	-2	1	1	0	/	/
COc1ccc(CCNC(=O)c2cnn(-c3ccccc3)c2N)cc1OC	-4	2	-23	-1	0	-1	/	/

Source: PubChem BioAssay
